# Experimental data gathered from unrelated publications.
# murD: UDP-N-acetylmuramoylalanine--D-glutamate ligase (murD, Escherichia coli K-12, UniProt P14900)
# KAT2B: Histone acetyltransferase KAT2B (KAT2B, Homo sapiens, UniProt Q92831)
# HDAC8: Histone deacetylase 8 (HDAC8, Homo sapiens, UniProt Q9BY41)
# BRD4 BD1: Bromodomain-containing protein 4, BD1 (BRD4, Homo sapiens, UniProt O60885)
Compound,target,test,setting,quantity,result
O=[N+]([O-])c1cccc(S(=O)(=O)Oc2ccccc2C=NNS(=O)(=O)c2ccc3ccccc3c2)c1,murD,"enzyme activity, inhibitor, absorbance",50 µM,remaining activity,70%
Nc1ncnc2occ(-c3ccc(NC(=O)Nc4cc(C(F)(F)F)ccc4F)cc3)c12,"Mitogen-activated protein kinase kinase kinase 4 (MAP3K4, Homo sapiens, UniProt Q9Y6R4)","cell-free assay, inhibitor",20 µM,remaining signal,1.6%
Cc1ccc(C(=O)Nc2ccc(CN3CCN(C)CC3)c(C(F)(F)F)c2)cc1C#Cc1cnc2cccnn12,"Cyclin-dependent kinase 11B (CDK11B, Homo sapiens, UniProt P21127)",enzyme activity,23.5 nM,remaining activity,79%
Cc1cc2c(cc1N1C(=O)c3cccc4c(Cl)ccc(c34)C1=O)n(C)c(=O)n2C,KAT2B,"thermal stability, DSF",10 µM,ΔTm,0.5 °C
Nc1ncnc2c1ncn2[C@@H]1O[C@H](CO)[C@@H](O)[C@H]1O,HDAC8,"enzyme activity, inhibitor",10 µM,inhibition,-15.9%
C[S+]([O-])c1ccc(-c2nc(-c3ccncc3)c(-c3ccc(F)cc3)[nH]2)cc1 (centres unmarked),"Bromodomain-containing protein 4, BD2 (BRD4, Homo sapiens, UniProt O60885)","thermal stability, DSF",10 µM,ΔTm,1.67 °C
CC(C)[C@@H]1NC(=O)[C@@H]2CCCN2C(=O)[C@H](Cc2ccccc2)NC(=O)CSC[C@@H](C(=O)N[C@@H](Cc2ccc(O)cc2)C(N)=O)NC(=O)[C@H](Cc2c[nH]c3ccccc23)NC(=O)[C@H](CCCCN)NC(=O)[C@H](Cc2ccccc2)N(C)C(=O)[C@H](Cc2ccccc2)NC1=O,BRD4 BD1,"thermal stability, DSF",50 µM,ΔTm,-0.52 °C
CCCOc1ccc(OC)c(F)c1C(=O)c1ccc(C(=O)N[C@@H]2CNC[C@H]2NC(=O)c2ccc3[nH]ncc3c2)cc1,"cGMP-dependent protein kinase 1 (PRKG1, Homo sapiens, UniProt Q13976)","enzyme activity, inhibitor",10 µM,remaining activity,-6%
Oc1ccc(-c2nc(-c3ccncc3)c(-c3ccc(F)cc3)[nH]2)cc1,KAT2B,"thermal stability, DSF",10 µM,ΔTm,-0.19 °C
O=C(Nc1ccc(C=NNS(=O)(=O)c2ccc3ccccc3c2)cc1)c1ccccc1,murD,"enzyme activity, inhibitor, absorbance",100 µM,remaining activity,56%
Cn1nnc2ccc(NC(=O)c3cccc(C(=O)O)c3)cc21,BRD4 BD1,"thermal stability, DSF",100 µM,ΔTm,2.8 °C
N#Cc1ccc(COc2ccccc2C=NNS(=O)(=O)c2cccc([N+](=O)[O-])c2)cc1,murD,"enzyme activity, inhibitor, absorbance",100 µM,remaining activity,74%
Cc1cnc(Nc2ccc(OCCN3CCCC3)cc2)nc1Nc1cccc(S(=O)(=O)NC(C)(C)C)c1,"Tyrosine-protein kinase BAZ1B (BAZ1B, Homo sapiens, UniProt Q9UIG0)","thermal stability, DSF",10 µM,ΔTm,-0.02 °C
N#Cc1ccc(COc2ccccc2C=NNS(=O)(=O)Cc2ccccc2F)cc1,murD,"enzyme activity, inhibitor, absorbance",100 µM,remaining activity,39%
NS(=O)(=O)c1ccc(Nc2nc(-c3ccc(F)cc3)c3ccccc3n2)cc1,KAT2B,"binding, competition with immobilised ligand",1 µM,remaining binding,80%
O=c1c(O)c(-c2ccc(O)c(O)c2)oc2cc(O)cc(O)c12,HDAC8,"enzyme activity, inhibitor",10 µM,inhibition,68%
O=C(Nc1ccc(C=NNS(=O)(=O)c2ccc3ccccc3c2)cc1)c1cc([N+](=O)[O-])cc([N+](=O)[O-])c1,murD,"enzyme activity, inhibitor, absorbance",100 µM,remaining activity,78%
